# Laboratory results as given in ChEMBL document CHEMBL2331117 (J Med Chem, 2013).
# The source made the active and inactive calls. No cut-off for these calls is given here.
# Assays:
# [1] = Plasma concentration in mouse at 100 mg/kg, po after 4 hrs; assay type: ADME, organism-based; design: dose 100 mg/kg, route oral
# Plasma [2] = assay: Plasma concentration in athymic mouse plasma xenografted with human MCF7 cells at 100 mg/kg, po after 24 hrs; assay type: ADME, organism-based; design: dose 100 mg/kg, route oral; details: in vivo, BLD = below limit of detection
# Outline: (§1)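 MCF-7 cells (5 × 10^6, in 50% cold HBSS/50% growth-factor-reduced matrigel) were implanted subcutaneously in the hindflank of 5–8 week old female nude mice. At 40–150 mg tumour size, mice received a single oral dose of 100 mg/kg, and plasma was sampled at the listed times after dosing.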
# Mus musculus [3] = assay: In vivo inhibition of mTORC2-mediated phosphorylation of AKT at […] in human PC3 cells xenografted into athymic nude mouse at 100 mg/kg, po after 1 hr by Western blotting analysis relative to control; assay type: functional; details: PC-3, 1 h
# Outline: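 Human PC-3 cells were implanted subcutaneously into the hindflank of male nude mice aged 5−8 weeks, at 3 × 10^6 cells (passages 10−14, >95% viability) in ice-cold HBSS. At a tumor size of 200−500 mg, mice got one oral 100 mg/kg dose. Tumors were taken at 1, 4, 8, 16, 24 and 32 h. Lysates (n = 5 per group) were pooled, and phospho-AKT (T308) was read by Western blot, normalized to α-tubulin.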
# Mus musculus [4] = assay: In vivo inhibition of mTORC2-mediated phosphorylation of AKT at serine 473 in human MCF7 cells xenografted into athymic nude mouse at 100 mg/kg, po after 8 hrs by Western blotting analysis relative to control; assay type: functional; details: MCF7, 8 h
# Outline: (§2)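 MCF-7 cells (DMEM, 10% FBS) were implanted subcutaneously at 5 × 10^6 cells in 50% cold HBSS/50% growth-factor-reduced matrigel into the hindflank of 5−8 week old female nude mice. At tumor size 40−150 mg, mice received a single oral dose of 100 mg/kg. Tumor lysates were pooled per group. Phospho-AKT (S473, T308), p70S6K (T389), S6 (S240/244) and 4E-BP1 (T37/46) were measured by Western blot normalized to α-tubulin.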
# [5] = Clearance in Beagle dog at 3 mg/kg, iv; assay type: ADME, organism-based, Canis lupus familiaris; design: dose 3 mg/kg, route intravenous; details: in vivo
# Outline: (§3)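 Single-dose PK: female athymic nude mice (10 mg/kg), female CD rats and male beagle dogs (3 mg/kg), male cynomolgus monkeys (3 mg/kg), given iv and by oral gavage. Solution in EPW (5% ethanol/45% PEG400/water), with 1:2 HCl (m/m) for mouse, rat and dog and 1:1.5 HCl (m/m) for monkey. Plasma levels followed over 24 h.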
# Mus musculus [6] = assay: In vivo inhibition of mTORC1-mediated phosphorylation of p70S6K at […] in human PC3 cells xenografted into athymic nude mouse at 100 mg/kg, po after 24 hrs by Western blotting analysis relative to control; assay type: functional; details: PC-3, 24 h
# Outline: (§4)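 PC-3 cells grown in DMEM with 20% FBS were implanted subcutaneously at 3 × 10^6 cells in ice-cold HBSS into the hindflank of 5−8 week old male nude mice. At tumor size 200−500 mg, mice received a single oral dose of 100 mg/kg. Plasma and tumors were collected at 1, 4, 8, 16, 24 and 32 h. Tumor lysates from each group (n = 5) were pooled. Phospho-proteins were quantified by Western blot and normalized to α-tubulin.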
# Mus musculus [7] = assay: In vivo inhibition of mTORC1-mediated phosphorylation of 4EBP1 at ([…]) in human PC3 cells xenografted into athymic nude mouse at 100 mg/kg, po after 24 hrs by Western blotting analysis relative to control; assay type: functional; details: PC-3, 24 h; outline: as §4
# [8] = Plasma concentration in athymic mouse plasma xenografted with human MCF7 cells at 100 mg/kg, po after 1 hr; assay type: ADME, organism-based; design: dose 100 mg/kg, route oral; outline: as §1
# [9] = molecular target: Serine/threonine-protein kinase mTOR (Homo sapiens) (UniProt P42345); assay: Competitive inhibition of mTOR (unknown origin) in presence of ATP
# [10] = Tmax in CD rat at 3 mg/kg, po; assay type: ADME, organism-based; design: dose 3 mg/kg, route oral; details: in vivo
# [11] = Volume of distribution at steady state in Beagle dog at 3 mg/kg, iv; assay type: ADME, organism-based, Canis lupus familiaris; design: dose 3 mg/kg, route intravenous; details: in vivo, read-out: Vdss
# Plasma [12] = assay: Plasma concentration in athymic mouse plasma xenografted with human PC3 cells at 100 mg/kg, po after 24 hrs; assay type: ADME, organism-based, PC-3; design: dose 100 mg/kg, route oral; details: in vivo, BLD = below limit of detection
# Plasma [13] = assay: Plasma concentration in athymic mouse plasma xenografted with human PC3 cells at 100 mg/kg, po after 32 hrs; assay type: ADME, organism-based, PC-3; design: dose 100 mg/kg, route oral; details: in vivo, BLD = below limit of detection
# [14] = Volume of distribution at steady state in athymic nude mouse at 10 mg/kg, iv; assay type: ADME, organism-based; design: dose 10 mg/kg, route intravenous; details: in vivo, read-out: Vdss
# [15] = molecular target: Serine/threonine-protein kinase Chk1 (Homo sapiens, UniProt O14757); assay: Inhibition of CHK1 (unknown origin)
# Chain of Serine/threonine-protein kinase Chk1 (O14757 whole entry): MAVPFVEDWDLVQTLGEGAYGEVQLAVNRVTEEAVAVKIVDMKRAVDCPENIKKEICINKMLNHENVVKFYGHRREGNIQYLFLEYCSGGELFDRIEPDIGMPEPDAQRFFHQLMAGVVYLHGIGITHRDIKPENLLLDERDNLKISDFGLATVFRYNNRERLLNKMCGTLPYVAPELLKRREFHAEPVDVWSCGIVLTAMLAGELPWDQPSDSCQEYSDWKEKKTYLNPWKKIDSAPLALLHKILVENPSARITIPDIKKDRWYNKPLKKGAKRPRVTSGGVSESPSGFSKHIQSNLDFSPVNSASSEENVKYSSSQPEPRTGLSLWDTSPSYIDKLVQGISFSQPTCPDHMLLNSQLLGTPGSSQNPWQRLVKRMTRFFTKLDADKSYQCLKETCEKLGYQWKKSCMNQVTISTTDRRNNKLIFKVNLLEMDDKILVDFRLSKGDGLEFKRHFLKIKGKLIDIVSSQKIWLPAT
# [16] = molecular target: RAF proto-oncogene serine/threonine-protein kinase (Homo sapiens, UniProt P04049); assay: Inhibition of cRAF (unknown origin)
# Chain of RAF proto-oncogene serine/threonine-protein kinase (P04049 whole entry): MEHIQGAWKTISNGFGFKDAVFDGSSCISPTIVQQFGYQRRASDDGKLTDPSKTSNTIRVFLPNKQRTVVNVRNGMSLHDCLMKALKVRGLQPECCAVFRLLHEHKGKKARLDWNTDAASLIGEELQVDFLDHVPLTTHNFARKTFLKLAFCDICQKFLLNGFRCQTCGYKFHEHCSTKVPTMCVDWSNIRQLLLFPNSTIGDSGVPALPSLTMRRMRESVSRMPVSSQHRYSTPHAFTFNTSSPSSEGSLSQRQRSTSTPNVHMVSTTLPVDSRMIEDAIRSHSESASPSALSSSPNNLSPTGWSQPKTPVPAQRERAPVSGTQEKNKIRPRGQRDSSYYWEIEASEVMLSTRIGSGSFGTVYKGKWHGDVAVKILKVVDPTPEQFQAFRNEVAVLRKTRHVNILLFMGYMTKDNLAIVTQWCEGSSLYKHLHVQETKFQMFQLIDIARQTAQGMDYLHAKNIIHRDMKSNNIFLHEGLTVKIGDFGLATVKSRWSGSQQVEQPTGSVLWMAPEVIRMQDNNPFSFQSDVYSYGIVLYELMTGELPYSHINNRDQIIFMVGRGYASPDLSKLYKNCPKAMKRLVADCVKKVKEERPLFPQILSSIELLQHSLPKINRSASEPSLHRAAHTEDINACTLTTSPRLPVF
# [17] = Half life in CD rat at 3 mg/kg, iv; assay type: ADME, organism-based; design: dose 3 mg/kg, route intravenous; details: in vivo; outline: as §3
# [18] = Cmax in athymic nude mouse at 10 mg/kg, iv; assay type: ADME, organism-based; design: dose 10 mg/kg, route intravenous; details: in vivo; outline: as §3
# [19] = molecular target: Tyrosine-protein kinase JAK2 (Homo sapiens, UniProt O60674); assay: Inhibition of JAK2 (unknown origin)
# Chain of Tyrosine-protein kinase JAK2 (O60674 whole entry): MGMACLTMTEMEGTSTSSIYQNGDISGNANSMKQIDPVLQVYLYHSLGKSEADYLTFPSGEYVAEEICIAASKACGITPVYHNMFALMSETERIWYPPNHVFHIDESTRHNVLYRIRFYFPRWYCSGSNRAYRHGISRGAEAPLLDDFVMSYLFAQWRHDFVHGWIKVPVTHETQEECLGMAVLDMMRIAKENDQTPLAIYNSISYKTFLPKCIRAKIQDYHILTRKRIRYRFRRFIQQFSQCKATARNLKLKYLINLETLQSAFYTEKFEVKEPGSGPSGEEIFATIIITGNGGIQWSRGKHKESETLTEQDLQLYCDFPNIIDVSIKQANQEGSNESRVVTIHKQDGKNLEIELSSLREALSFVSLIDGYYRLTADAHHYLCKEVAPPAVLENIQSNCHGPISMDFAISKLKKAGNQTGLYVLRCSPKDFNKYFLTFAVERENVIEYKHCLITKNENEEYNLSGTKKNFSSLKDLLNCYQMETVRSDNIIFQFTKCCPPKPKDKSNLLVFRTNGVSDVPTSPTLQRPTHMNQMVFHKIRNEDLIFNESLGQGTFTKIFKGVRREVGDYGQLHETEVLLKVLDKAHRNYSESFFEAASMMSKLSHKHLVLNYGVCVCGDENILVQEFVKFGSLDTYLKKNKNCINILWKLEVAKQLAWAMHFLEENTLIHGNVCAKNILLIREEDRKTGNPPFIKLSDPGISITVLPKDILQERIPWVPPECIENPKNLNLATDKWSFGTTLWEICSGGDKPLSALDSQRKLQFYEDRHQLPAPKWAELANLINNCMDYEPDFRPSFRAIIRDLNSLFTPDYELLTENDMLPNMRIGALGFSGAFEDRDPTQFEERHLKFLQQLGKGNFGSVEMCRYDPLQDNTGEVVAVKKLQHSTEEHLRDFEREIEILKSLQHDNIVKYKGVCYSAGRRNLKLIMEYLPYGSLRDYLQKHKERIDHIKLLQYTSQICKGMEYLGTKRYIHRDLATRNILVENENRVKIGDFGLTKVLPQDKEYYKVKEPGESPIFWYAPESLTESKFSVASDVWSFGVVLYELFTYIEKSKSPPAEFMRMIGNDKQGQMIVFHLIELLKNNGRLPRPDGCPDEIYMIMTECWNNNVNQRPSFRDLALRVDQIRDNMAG
# [20] = AUC (0 to infinity) in Beagle dog at 3 mg/kg, iv; assay type: ADME, organism-based, Canis lupus familiaris; design: time infinity, dose 3 mg/kg, route intravenous; details: plasma; outline: as §3
# [21] = Drug uptake in tumor of athymic mouse xenografted with human MCF7 cells at 100 mg/kg, po after 32 hrs; assay type: ADME, organism-based, Neoplasm; design: dose 100 mg/kg, route oral; details: read-out: Drug uptake
# Mus musculus [22] = assay: In vivo inhibition of mTORC2-mediated phosphorylation of AKT at serine 473 in human PC3 cells xenografted into athymic nude mouse at 100 mg/kg, po after 16 hrs by Western blotting analysis relative to control; assay type: functional; details: PC-3, 16 h; outline: as §4
# Mus musculus [23] = assay: In vivo inhibition of mTORC1-mediated phosphorylation of p70S6K at […] in human PC3 cells xenografted into athymic nude mouse at 100 mg/kg, po after 4 hrs by Western blotting analysis relative to control; assay type: functional; details: PC-3, 4 h; outline: as §4
# [24] = Drug uptake in tumor of athymic mouse xenografted with human MCF7 cells at 100 mg/kg, po after 1 hr; assay type: ADME, organism-based, Neoplasm; design: dose 100 mg/kg, route oral; details: read-out: Drug uptake
# [25] = Metabolic stability in dog liver microsomes after 30 mins; assay type: ADME, Canis lupus familiaris, Microsome; details: read-out: Stability
# [26] = molecular target: Ribosomal protein S6 kinase beta-1 (Homo sapiens, UniProt P23443); assay: Inhibition of p70S6K (unknown origin)
# Chain of Ribosomal protein S6 kinase beta-1 (P23443 whole entry): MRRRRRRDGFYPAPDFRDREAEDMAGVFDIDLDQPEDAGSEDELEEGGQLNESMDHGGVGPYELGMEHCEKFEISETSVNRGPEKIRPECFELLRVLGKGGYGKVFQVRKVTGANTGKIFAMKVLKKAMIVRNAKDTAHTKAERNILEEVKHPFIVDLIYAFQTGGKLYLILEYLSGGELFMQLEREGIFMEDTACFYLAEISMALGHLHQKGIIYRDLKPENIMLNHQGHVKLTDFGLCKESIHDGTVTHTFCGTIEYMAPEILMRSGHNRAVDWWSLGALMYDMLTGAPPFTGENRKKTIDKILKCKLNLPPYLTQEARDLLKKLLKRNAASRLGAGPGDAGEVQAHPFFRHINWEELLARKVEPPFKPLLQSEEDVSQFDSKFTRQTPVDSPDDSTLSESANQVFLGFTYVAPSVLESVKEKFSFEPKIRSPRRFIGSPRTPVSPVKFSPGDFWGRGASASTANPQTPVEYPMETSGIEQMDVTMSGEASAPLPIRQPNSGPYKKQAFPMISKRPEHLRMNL
# Mus musculus [27] = assay: In vivo inhibition of mTORC1-mediated phosphorylation of p70S6K at […] in human PC3 cells xenografted into athymic nude mouse at 100 mg/kg, po after 1 hr by Western blotting analysis relative to control; assay type: functional; details: PC-3, 1 h; outline: as §4
# [28] = molecular target: Phosphatidylinositol 3-kinase catalytic subunit type 3 (Homo sapiens, UniProt Q8NEB9); assay: Inhibition of VPS34 (unknown origin)
# Chain of Phosphatidylinositol 3-kinase catalytic subunit type 3 (Q8NEB9 whole entry): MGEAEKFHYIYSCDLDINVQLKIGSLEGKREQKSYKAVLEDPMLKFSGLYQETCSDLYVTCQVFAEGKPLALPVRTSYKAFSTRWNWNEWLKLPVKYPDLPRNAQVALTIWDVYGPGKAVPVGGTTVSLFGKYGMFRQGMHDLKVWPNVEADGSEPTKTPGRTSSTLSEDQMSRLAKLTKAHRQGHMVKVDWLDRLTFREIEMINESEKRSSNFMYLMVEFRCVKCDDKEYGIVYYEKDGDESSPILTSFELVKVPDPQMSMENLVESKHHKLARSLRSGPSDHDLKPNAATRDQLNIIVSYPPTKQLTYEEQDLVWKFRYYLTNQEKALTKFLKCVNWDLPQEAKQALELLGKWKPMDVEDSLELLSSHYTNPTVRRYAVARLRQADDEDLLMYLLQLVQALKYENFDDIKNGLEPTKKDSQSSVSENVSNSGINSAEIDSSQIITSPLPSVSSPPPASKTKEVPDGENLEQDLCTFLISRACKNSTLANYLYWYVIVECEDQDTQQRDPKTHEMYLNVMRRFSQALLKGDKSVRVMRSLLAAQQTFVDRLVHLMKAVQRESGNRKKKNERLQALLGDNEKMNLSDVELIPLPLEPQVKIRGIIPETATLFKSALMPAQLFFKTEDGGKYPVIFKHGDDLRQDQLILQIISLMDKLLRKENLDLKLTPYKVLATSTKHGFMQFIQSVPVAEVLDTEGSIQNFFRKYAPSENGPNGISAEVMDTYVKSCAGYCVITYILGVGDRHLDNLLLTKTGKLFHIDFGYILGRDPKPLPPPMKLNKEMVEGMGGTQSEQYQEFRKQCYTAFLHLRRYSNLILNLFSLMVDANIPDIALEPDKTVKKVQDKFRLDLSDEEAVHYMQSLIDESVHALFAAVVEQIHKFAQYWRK
# [29] = Apparent permeability across MDCK cells; assay type: ADME, cell-based, Canis lupus familiaris; details: dog
# [30] = molecular target: Voltage-gated inwardly rectifying potassium channel KCNH2 (Homo sapiens, UniProt Q12809); assay: Activity at human ERG by patch clamp technique
# Chain of Voltage-gated inwardly rectifying potassium channel KCNH2 (Q12809 whole entry): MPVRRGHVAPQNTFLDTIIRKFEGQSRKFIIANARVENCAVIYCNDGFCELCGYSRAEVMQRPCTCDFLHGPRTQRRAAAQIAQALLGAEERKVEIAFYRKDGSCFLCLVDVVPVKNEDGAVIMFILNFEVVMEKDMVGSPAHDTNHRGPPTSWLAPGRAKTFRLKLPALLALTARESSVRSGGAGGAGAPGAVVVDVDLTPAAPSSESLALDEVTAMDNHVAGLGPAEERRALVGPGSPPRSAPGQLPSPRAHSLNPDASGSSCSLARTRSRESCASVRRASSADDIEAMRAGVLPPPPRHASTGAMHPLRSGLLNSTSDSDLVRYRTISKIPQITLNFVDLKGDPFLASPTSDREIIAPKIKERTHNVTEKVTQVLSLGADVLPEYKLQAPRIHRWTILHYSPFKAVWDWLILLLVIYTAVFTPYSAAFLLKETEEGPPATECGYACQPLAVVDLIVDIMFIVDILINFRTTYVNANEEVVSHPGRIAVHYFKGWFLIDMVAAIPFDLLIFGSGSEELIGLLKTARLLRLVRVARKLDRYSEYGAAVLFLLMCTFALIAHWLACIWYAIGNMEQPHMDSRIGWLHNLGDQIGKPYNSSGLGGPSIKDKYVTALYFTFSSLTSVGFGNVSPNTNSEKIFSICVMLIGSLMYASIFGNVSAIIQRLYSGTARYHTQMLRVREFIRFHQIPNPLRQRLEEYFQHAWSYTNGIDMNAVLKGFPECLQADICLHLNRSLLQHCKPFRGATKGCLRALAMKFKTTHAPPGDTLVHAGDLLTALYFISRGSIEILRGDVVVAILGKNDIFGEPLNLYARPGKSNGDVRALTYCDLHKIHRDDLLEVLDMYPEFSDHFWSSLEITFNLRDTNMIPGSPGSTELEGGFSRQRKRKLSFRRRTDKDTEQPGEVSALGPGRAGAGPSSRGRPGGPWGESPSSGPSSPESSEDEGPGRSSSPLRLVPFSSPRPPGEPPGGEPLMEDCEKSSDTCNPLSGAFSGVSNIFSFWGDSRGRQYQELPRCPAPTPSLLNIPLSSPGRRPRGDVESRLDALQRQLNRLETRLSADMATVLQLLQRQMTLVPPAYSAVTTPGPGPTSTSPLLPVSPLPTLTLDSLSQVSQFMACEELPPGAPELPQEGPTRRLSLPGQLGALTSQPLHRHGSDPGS
# Outline: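 hERG current measured by manual patch clamp.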
# Mus musculus [31] = assay: In vivo inhibition of mTORC1-mediated phosphorylation of pS6 at (serine 240/244) in human MCF7 cells xenografted into athymic nude mouse at 100 mg/kg, po after 24 hrs by Western blotting analysis relative to control; assay type: functional; details: MCF7, 24 h; outline: as §2
# [32] = Half life in cynomolgus monkey at 3 mg/kg, iv; assay type: ADME, organism-based, Macaca fascicularis; design: dose 3 mg/kg, route intravenous; details: in vivo; outline: as §3
compound,measurement,setting,value
Cc1c(C(=O)N2CCOc3ccc(-c4ccc(N)nc4)cc3C2)ccc(S(C)(=O)=O)c1F,concentration at 4 h,[1],17.8 µM
same,Cp,Plasma [2],BLD
same,inhibition in vivo at 100 mg/kg,Mus musculus [3],-24%
same,inhibition in vivo at 100 mg/kg,Mus musculus [4],89%
same,clearance,[5],9.97 mL/min/kg
same,inhibition in vivo at 100 mg/kg,Mus musculus [6],11%
same,inhibition in vivo at 100 mg/kg,Mus musculus [7],19%
same,concentration at 1 h,[8],34.4 µM
same,inhibition,[9],Active
same,Tmax,[10],30 min
same,Vd,[11],3.15 L/kg
same,Cp,Plasma [12],BLD
same,Cp,Plasma [13],BLD
same,Vd,[14],1.96 L/kg
same,IC50,[15],> 3.5 µM
same,IC50,[16],> 3.5 µM
same,half-life,[17],27 min
same,Cmax,[18],9.14 µM
same,IC50,[19],> 3.5 µM
same,AUC(0-inf),[20],11 µM·h
same,concentration at 32 h,[21],0.1 µM
same,inhibition in vivo at 100 mg/kg,Mus musculus [22],55%
same,inhibition in vivo at 100 mg/kg,Mus musculus [23],95%
same,concentration at 1 h,[24],36.1 µM
same,remaining at 0.5 h,[25],82%
same,IC50,[26],> 3.5 µM
same,inhibition in vivo at 100 mg/kg,Mus musculus [27],87%
same,IC50,[28],> 3.5 µM
same,Papp,[29],15.1 ×10⁻⁶ cm/s
same,Activity,[30],15.9 µM
same,inhibition in vivo at 100 mg/kg,Mus musculus [31],-24%
same,half-life,[32],51.6 min
